Reference: ChEMBL document CHEMBL1126643, “Synthesis and evaluation of 2-pyridinone derivatives as HIV-1-specific reverse transcriptase inhibitors. 4. 3-[2-(Benzoxazol-2-yl)ethyl]-5-ethyl-6-methylpyridin-2(1H)-one and analogues” (J Med Chem, 1993)

Key:
[1] = biological target: T1, Human immunodeficiency virus type 1 reverse transcriptase (Human immunodeficiency virus 1, UniProt Q72547); test: Tested for inhibition against HIV-1 RT (used (poly)rC-(oligo)dG as the template)
[2] = biological target: Human immunodeficiency virus type 1 reverse transcriptase (Human immunodeficiency virus 1) (UniProt Q72547); test: Cell culture inhibitor concentration required to inhibit the spread of HIV-1 strain III B infection in MT-4 human T-lymphoid cells; format: functional, cell-based
[3] = Percent unbound determined for whole normal human plasma; format: functional
How it was run: (§1)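 Compound from 1 mM DMSO stock added to pH 7.4 phosphate/NaCl buffer with human plasma (10-fold diluted plasma), initial compound 10 μM; triplicate aliquots centrifuged through filter tubes, filtrate analysed by HPLC.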

[4] = Plasma equilibrium dissociation constant was determined; format: functional, cell-free, Homo sapiens; how it was run: as §1
[5] = biological target: T1, Human immunodeficiency virus type 1 reverse transcriptase; test: Inhibition against HIV-1 RT (used (poly)rC-(oligo)dG as the template); not characterized
[6] = Half life was determined; format: ADME; conditions: 0.1 N HCl in 90% ethanol
How it was run: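 Acid hydrolysis: stock aliquot added to stirred ethanol/1 N HCl (8.9:1.0 mL) at 37 °C; aliquots withdrawn at intervals, quenched into pH 7.7 0.1 M MES buffer and analysed by HPLC.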

## CCc1cc(S(=O)(=O)Cc2nc3c(Cl)ccc(Cl)c3o2)c(O)nc1C
[1]
  IC50: 0.205 µM

## CCc1cc(CNc2nc3ccccc3o2)c(O)nc1C
[1]
  IC50: 1.25 µM
[2]
  IC95: 10 µM

## COCc1cc(CCc2nc3ccccc3o2)c(=O)[nH]c1C
[1]
  IC50: 2.1 µM

## CCc1cc(CCc2nc3c(F)cccc3o2)c(O)nc1C
[1]
  IC50: 0.015 µM
[3]
  Unbound: 4%
[4]
  Kd: 24 µM
[2]
  IC95: 0.05 µM

## CCc1cc(OCc2nc3c(Cl)ccc(Cl)c3o2)c(O)nc1C
[2]
  IC95: 0.2 µM

## Cc1nc(O)c(CCc2nc3ccccc3o2)cc1N(C)C
[1]
  IC50: 1.85 µM

## CCc1cc(CCc2nc3cccc(C)c3o2)c(=O)[nH]c1C
[1]
  IC50: 0.04 µM

## CCc1cc(CCc2nc3c(C)ccc(C)c3o2)c(=O)[nH]c1C
[1]
  IC50: 0.028 µM

## Cc1nc(O)c(CCc2nc3ccccc3o2)cc1CO
[1]
  IC50: 3.4 µM

## CCc1cc(CCc2nc3c(F)ccc(F)c3o2)c(=S)[nH]c1C
[1]
  IC50: 0.015 µM

## CCc1cc(CCc2nc3c(C)ccc(C)c3o2)c(O)nc1C
[3]
  Unbound: 0.2%
[4]
  Kd: 1.21 µM
[2]
  IC95: 0.3 µM

## CCc1cc(CCc2ccc3ccccc3c2)c(=O)[nH]c1C
[1]
  IC50: 8.4 µM

## CCc1cc(OCC(=O)Nc2ccccc2O)c(O)nc1C
[5]
  IC50: not characterized

## CCc1cc(NCC(=O)Nc2ccccc2O)c(O)nc1C
[5]
  IC50: not characterized

## CCc1cc(OCc2nc3ccccc3o2)c(=O)[nH]c1C
[1]
  IC50: 0.191 µM
[6]
  half-life: 12 min

## CCc1cc(CCc2nc3cccc(F)c3o2)c(=S)[nH]c1C
[1]
  IC50: 0.043 µM

## Cc1cc(CCc2nc3ccccc3o2)c(O)nc1C
[1]
  IC50: 0.17 µM

## CCc1cc(CCc2ccc3ccccc3n2)c(O)nc1C
[1]
  IC50: 2.45 µM

## CCc1cc(CCc2nc3c(F)ccc(F)c3o2)c(O)nc1C
[1]
  IC50: 0.014 µM
[3]
  Unbound: 3%
[4]
  Kd: 18.2 µM
[2]
  IC95: 0.05 µM

## CCc1cc(CCc2nc3c(C)ccc(C)c3o2)c(S)nc1C
[2]
  IC95: 0.2 µM

## CCc1cc(CCC(=O)Nc2ccccc2O)c(=O)[nH]c1C
[1]
  IC50: 5.4 µM

## CCc1c[nH]c(=O)c(CCc2nc3ccccc3o2)c1
[1]
  IC50: 0.177 µM

## CCc1cc(CCc2nc3cccc(F)c3o2)c(O)nc1C
[1]
  IC50: 0.037 µM
[3]
  Unbound: 1.4%
[4]
  Kd: 8.16 µM

## CCc1cc(NCc2nc3ccccc3o2)c(O)nc1C
[6]
  half-life: 35 min
[2]
  IC95: 0.8 µM

## CCc1cc(OCc2nc3c(Cl)ccc(Cl)c3o2)c(=O)[nH]c1C
[1]
  IC50: 0.088 µM
[6]
  half-life: 11 min

## CCc1cc(CCc2nc3c(Cl)cccc3o2)c(O)nc1C
[1]
  IC50: 0.062 µM
[3]
  Unbound: 3%
[4]
  Kd: 17.6 µM
[2]
  IC95: 0.1 µM

## Cc1[nH]c(=O)c(CCc2nc3ccccc3o2)cc1C(N)=O
[1]
  IC50: 41.5 µM

## CCc1cc(CCc2nc3c(C)cccc3o2)c(O)nc1C
[3]
  Unbound: 0.4%
[4]
  Kd: 2.45 µM
[2]
  IC95: 0.1 µM

## CCc1cc(CCc2nc3cccc(Cl)c3o2)c(=S)[nH]c1C
[1]
  IC50: 0.029 µM

## CCc1cc(CCc2nc3ccc(F)cc3o2)c(O)nc1C
[1]
  IC50: 0.442 µM

## CCc1cc(NCC(=O)Nc2c(O)cc(Cl)cc2Cl)c(O)nc1C
[1]
  IC50: > 300 µM

## CCc1cc(CCc2nc3c(Cl)ccc(Cl)c3o2)c(=O)[nH]c1C
[1]
  IC50: 0.014 µM

## CCc1cc(CCCc2nc3ccccc3o2)c(O)nc1C
[1]
  IC50: 16 µM

## CCc1cc(CCc2nc3ccccc3o2)c(S)nc1C
[1]
  IC50: 0.024 µM
[2]
  IC95: 0.2 µM

## CCc1cc([S+]([O-])Cc2nc3c(Cl)ccc(Cl)c3o2)c(O)nc1C (stereo not drawn)
[1]
  IC50: 1.4 µM

## CCc1cc(CCc2nc3c(Cl)cccc3o2)c(S)nc1C
[1]
  IC50: 0.03 µM

## CCc1cc(SCc2nc3c(Cl)ccc(Cl)c3o2)c(O)nc1C
[2]
  IC95: 0.05 µM

## Cc1cc(CCc2nc3c(Cl)ccc(Cl)c3o2)c(=O)[nH]c1C
[1]
  IC50: 0.097 µM

## CCc1cc(SCc2nc3c(Cl)ccc(Cl)c3o2)c(=O)[nH]c1C
[1]
  IC50: 0.011 µM
[6]
  half-life: 34 min

## CCc1cc(/C=C\c2nc3ccccc3o2)c(=O)[nH]c1C
[1]
  IC50: 3 µM

## CCc1cc(/C=C/c2nc3ccccc3o2)c(O)nc1C
[1]
  IC50: 5.9 µM

## CCc1cc(CCC(=O)Nc2c(O)cc(Cl)cc2Cl)c(O)nc1C
[1]
  IC50: > 300 µM

## Cc1nc(O)c(CCc2nc3ccccc3o2)cc1C#N
[1]
  IC50: 0.31 µM

## CCc1cc(CCc2cc3cnccc3o2)c(O)nc1C
[1]
  IC50: 13.5 µM

## CCc1cc(CCc2ccccc2)c(=O)[nH]c1C
[1]
  IC50: 50 µM

## CCc1cc(CCc2nc3cccc(Cl)c3o2)c(O)nc1C
[1]
  IC50: 0.039 µM
[3]
  Unbound: 0.7%
[4]
  Kd: 4.16 µM
[2]
  IC95: 0.1 µM

## Cc1nc(O)c(CCc2nc3ccccc3o2)cc1-c1ccccc1
[1]
  IC50: 1.1 µM

## CCc1cc(CCc2nc3c(Cl)ccc(Cl)c3o2)c(O)nc1C
[3]
  Unbound: 0.1%
[4]
  Kd: 0.76 µM
[2]
  IC95: 0.05 µM

## CCc1cc(CCc2nc3ccc(C)cc3o2)c(=O)[nH]c1C
[1]
  IC50: 0.172 µM

## CCc1cc(CCc2nc3c(C)cccc3o2)c(=O)[nH]c1C
[1]
  IC50: 0.033 µM

## CCC1=C(C)NC(N)C(CCc2nc3ccccc3o2)=C1 (stereo not drawn)
[1]
  IC50: 100 µM

## CCc1cc(NCc2nc3c(Cl)ccc(Cl)c3o2)c(O)nc1C [L-697661]
[1]
  IC50: 0.02 µM
[3]
  Unbound: 0.4%
[6]
  half-life: 17 min
[2]
  IC95: 0.1 µM

## CCc1cc(CCc2ncc(-c3ccccc3)o2)c(O)nc1C
[1]
  IC50: 0.385 µM

## CCCc1cc(CCc2nc3c(Cl)ccc(Cl)c3o2)c(=O)[nH]c1C
[1]
  IC50: 0.034 µM

## CCCc1cc(CCc2nc3ccccc3o2)c(O)nc1C
[1]
  IC50: 0.083 µM

## CCc1cc(CCc2nc3ccccc3o2)c(O)nc1C
[1]
  IC50: 0.023 µM
[3]
  Unbound: 4%
[6]
  half-life: 218 min
[4]
  Kd: 21.6 µM
[2]
  IC95: 0.1 µM

## CCc1cc(CCc2ccccn2)c(O)nc1C
[1]
  IC50: 260 µM

## CCc1cc(CCc2nc3c(F)cccc3o2)c(S)nc1C
[2]
  IC95: 0.1 µM

## CCc1cc(CCc2nc3c(C)ccc(C)c3o2)c(=S)[nH]c1C
[1]
  IC50: 0.052 µM

## CCc1cc(CCc2nc3c(F)ccc(F)c3o2)c(S)nc1C
[2]
  IC95: 0.2 µM

## CCc1cc(CCc2nc3cccc(Cl)c3o2)c(S)nc1C
[2]
  IC95: 0.2 µM

## CCc1cc(CCc2nc3c(F)cccc3o2)c(=S)[nH]c1C
[1]
  IC50: 0.013 µM

## CCc1cc(CCc2cc3ccccc3o2)c(O)nc1C
[1]
  IC50: 0.13 µM

## Cc1[nH]c(=O)c(CCc2nc3ccccc3o2)cc1C(C)C
[1]
  IC50: 0.048 µM

## CCc1cc(CCc2nc3cc(F)ccc3o2)c(=O)[nH]c1C
[1]
  IC50: 1.7 µM

## CCc1cc(CCc2nc3c(Cl)ccc(Cl)c3o2)c(S)nc1C
[1]
  IC50: 0.03 µM
[2]
  IC95: 0.1 µM

## CCc1cc(CCC2=NC3CCCCC3O2)c(=O)[nH]c1C (stereo not drawn)
[1]
  IC50: 0.058 µM

## CCc1cc(CCc2nc3cccc(F)c3o2)c(S)nc1C
[2]
  IC95: 0.2 µM

## CCc1cc(Cc2nc3ccccc3o2)c(O)nc1C
[1]
  IC50: 45 µM
